From PubChem
ERAP1 inh – blocks human ERAP1 aminopeptidase activity; 0.15% of 340,000 active; inhibition, % at 10.7 µM; Q9NZ08; recombinant ERAP1, Leu-AMC fluorescence, 60 min;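 active = mean replicate inhibition of at least 30%, or all replicates individually reaching that 30% level; inactive = mean below 30% and not every replicate reaching it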
Target sequence (Q9NZ08 whole entry, looked up): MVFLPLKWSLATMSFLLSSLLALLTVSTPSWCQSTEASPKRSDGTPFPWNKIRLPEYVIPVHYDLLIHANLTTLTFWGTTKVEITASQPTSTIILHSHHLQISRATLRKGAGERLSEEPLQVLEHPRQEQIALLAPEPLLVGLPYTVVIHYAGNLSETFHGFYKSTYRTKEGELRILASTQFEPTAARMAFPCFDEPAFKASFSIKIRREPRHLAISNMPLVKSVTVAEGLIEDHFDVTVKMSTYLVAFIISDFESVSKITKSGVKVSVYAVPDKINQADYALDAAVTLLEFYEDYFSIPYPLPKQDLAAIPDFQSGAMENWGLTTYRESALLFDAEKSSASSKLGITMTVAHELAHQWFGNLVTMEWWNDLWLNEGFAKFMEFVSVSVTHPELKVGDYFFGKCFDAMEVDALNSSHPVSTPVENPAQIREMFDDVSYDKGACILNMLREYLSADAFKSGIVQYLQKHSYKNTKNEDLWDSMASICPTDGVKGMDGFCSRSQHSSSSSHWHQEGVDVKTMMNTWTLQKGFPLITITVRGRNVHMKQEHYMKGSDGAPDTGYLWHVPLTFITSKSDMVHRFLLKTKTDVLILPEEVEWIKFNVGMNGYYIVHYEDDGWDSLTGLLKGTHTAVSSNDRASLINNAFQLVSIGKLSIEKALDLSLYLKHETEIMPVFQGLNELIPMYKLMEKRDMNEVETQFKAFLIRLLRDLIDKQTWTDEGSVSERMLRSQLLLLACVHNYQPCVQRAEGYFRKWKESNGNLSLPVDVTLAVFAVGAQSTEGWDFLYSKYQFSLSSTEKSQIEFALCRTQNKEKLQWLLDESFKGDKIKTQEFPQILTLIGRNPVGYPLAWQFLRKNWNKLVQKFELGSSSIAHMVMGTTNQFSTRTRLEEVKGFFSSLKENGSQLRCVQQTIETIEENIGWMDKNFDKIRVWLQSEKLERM
CFTR F508del cor – correctors of CFTR F508del function in bronchial epithelial cells; activity (quench increase), % at 7.58 µM; 0.36% of 350,000 active; CFBE cells, YFP halide quenching; stimulated with forskolin plus potentiator P3; % fluorescence drop versus neutral controls;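 active = mean added fluorescence quench of at least 8% versus neutral control, with both replicates also reaching 8%; inconclusive = only one of the mean or replicate conditions met; inactive = mean below 8% and not both replicates reaching 8%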;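 note: cells transiently co-express mutant CFTR-F508del with the halide-sensitive YFP; corrector assay measuring rescue of mutant channel to the surface after 24 h compound exposure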
DENV2 CPE – protects cells from dengue virus 2 cytopathic effect. 1.7% of 350,000 active. DENV2-infected cells, cytopathic effect rescue, plate reader. CPE inhibition, % at 9.99 µM; in the data active = CPE inhibition above about 20%, passing the limit was not always enough; inconclusive = no clear call, values can overlap the other calls; tested in BHK-21 cells
E-sel inducer – induces E-selectin expression in human endothelial cells | P16581 | HUVEC E-selectin immunofluorescence imaging; normalized: neutral wells 0, TNF-alpha wells 100 | activation, % at 7.58 µM | 0.37% of 260,000 active;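 active = mean E-selectin-positive cell signal at least 10% of the positive control, reached in at least 60% of replicates, without over 20% cell loss; inconclusive = no rule given, readout overlaps actives, possibly toxicity-flagged; inactive = the rest, including those meeting only one limit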
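Test system – human umbilical vein endothelial cells (HUVEC), E-selectin induction · Input – 3,000 HUVEC seeded per well · Buffer or medium – EGM-2, gelatin · Compound dosing – single-point compound dose · Detection – immunofluorescence imaging · Measure – percent E-selectin-positive cells · Controls – TNF-alpha high, DMSO low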
FGF22 binding – binders of recombinant human FGF22 by thermal shift | Q9HCT0 | SYPRO orange fluorescence; percent of sucrose octasulfate shift, DMSO zero | activity (Tm shift, normalised), % at 9.99 µM | 1.5% of 340,000 active | AID 651658;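 active = mean Tm shift, scaled 0 neutral to 100 positive control, at about 1.3% or above, every replicate too, limit read from the data; inconclusive = no clear call, values can overlap the other calls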
Of the large screens only hits and unclear results are named; the others gave an inactive call. Shown are actives, neighbours in structure and some others; about 3.7% of the full set was active somewhere.

CCCCCCCCCCCCCCCC(=O)NCCO	none
Cc1ccc(-c2ccc3c(c2)O[C@H](CN(C)C(=O)Nc2ccc(F)cc2)[C@@H](C)CN([C@@H](C)CO)S3(=O)=O)cc1	CFTR F508del cor 11.7
Cc1ccc(S(=O)(=O)Nc2ccc3c(c2)C(=O)N([C@H](C)CO)C[C@@H](C)[C@H](CN(C)C(=O)Nc2c(C)noc2C)OCCCC[C@@H](C)O3)cc1	none (no result: E-sel inducer)
CC(=O)N1CCN=C1SCc1ccc(Br)cc1	none (no result: ERAP1 inh, E-sel inducer)
Cc1ccc(Nc2nc(N)c3ccccc3n2)cc1Cl	FGF22 binding 2.2
COc1ccccc1-c1ccc([C@H]2[C@@H](CO)N3CCCCN(C(=O)NC4CCCC4)C[C@H]23)cc1	DENV2 CPE 23
CCC1=C(OC(=O)N(CC)CC)N2C(=O)OC(=NCCc3c[nH]c4ccccc34)[C@]2(C)[C@H]2C1=CC[C@H]1C(=O)NC(=O)[C@H]12	DENV2 CPE 27.2
Cc1ccc(S(=O)(=O)N(C)C[C@H]2Oc3ccc(NC(=O)NC(C)C)cc3C(=O)N([C@H](C)CO)C[C@@H]2C)cc1	none (no result: FGF22 binding)
C[C@H](NC(=O)c1ccccc1)C(=O)N1CCN(Cc2ccc3c(c2)OCO3)CC1	none (no result: E-sel inducer)
CC(=NNC(=S)N1CCCCC1)c1cccc(C)n1	CFTR F508del cor 12
Cc1ccc(NC(=O)CN2C(=O)N/C(=C/c3cc(C)n(-c4cccc(C(=O)O)c4)c3C)C2=O)cc1	FGF22 binding 44 (no result: E-sel inducer)
Cc1cc(N2CCOCC2)n2nc(C)c(-c3ccc(Cl)cc3)c2n1	none
C[C@@H]1CCCCO[C@@H](CN(C)Cc2ccc(C(F)(F)F)cc2)[C@@H](C)CN([C@H](C)CO)C(=O)c2cc(NC(=O)c3ccccc3)ccc2O1	DENV2 CPE 25
CC(C)N1C(=O)CCC1C(=O)O (configuration not stated)	DENV2 CPE 33 (no result: E-sel inducer)
C[C@@H]1CCCCO[C@H](CN(C)C(=O)NC2CCCCC2)[C@H](C)CN([C@@H](C)CO)C(=O)c2cc(NS(=O)(=O)c3ccc(F)cc3)ccc2O1	DENV2 CPE 51 (no result: E-sel inducer)
Nc1[nH]c(C(=O)c2ccccc2)c(-c2ccc(Br)cc2)c1C(=O)c1ccccc1	none
CCN(CC)CCN1CCn2c3c(c4cc(C)ccc42)CCCC31 (configuration not stated)	FGF22 binding 43 (no result: E-sel inducer)
C[C@@H]1CN([C@H](C)CO)C(=O)Cc2cc(NS(=O)(=O)c3cccs3)ccc2O[C@@H]1CN(C)C	none
CNC[C@H]1Oc2ccc(NS(=O)(=O)c3ccc(Cl)cc3)cc2C(=O)N([C@@H](C)CO)C[C@@H]1C	none (no result: E-sel inducer)
N#Cc1ccccc1NC(=O)CN1CCN(Cc2ccccc2)CC1	none (no result: E-sel inducer)
O=C(Cc1ccccn1)NCC[C@H]1CC[C@H](NC(=O)Nc2ccc(F)cc2)[C@H](CO)O1	none
Cc1nc2ccc(C(=O)NC(C)(C)C)cn2c1N(C)C(=O)CCc1ccccc1	DENV2 CPE 34.5
O=C(O)c1cc(-c2ccc(/C=N/N3C(=O)C4C5C=CC(C6CC56)C4C3=O)o2)ccc1Cl (configuration not stated)	FGF22 binding 43.2 (no result: CFTR F508del cor, E-sel inducer)
O=C(Nc1cccc(-n2cnnn2)c1)C1CCCN(C(=O)Cc2cccc(Cl)c2)C1 (configuration not stated)	DENV2 CPE 60.5 (no result: E-sel inducer)
Cc1cc(N2CCOCC2)nc(N2CCOCC2)n1	FGF22 binding 43.4
CCC(C)C(CO)NCCCn1cnc(C(=O)Nc2ccc(C)c(C)c2)n1 (configuration not stated)	DENV2 CPE 59 (no result: ERAP1 inh)
CCCN1C[C@@H](C)[C@@H](OC)CN(C)C(=O)c2ccc(NC(=O)c3cnccn3)cc2OC[C@@H]1C	DENV2 CPE 22
Cc1ccccc1-c1cnc2c(c1)C(=O)N([C@@H](C)CO)C[C@@H](C)[C@@H](CN(C)C(=O)c1ccccc1)O2	none (no result: ERAP1 inh)
Cc1ccc(-c2nn(-c3ccccc3)cc2C(=O)N2CCN(c3ccccn3)CC2)cc1	CFTR F508del cor 15.2 (no result: E-sel inducer)
O=C(Nc1ccccc1F)N1C[C@@H]2[C@H](c3ccccc31)[C@H](CO)N2C(=O)c1ccc(F)cc1	DENV2 CPE 35
O=C1CN(Cc2ccc(F)cc2)C[C@@H]2[C@@H](c3ccc(-c4cccnc4)cc3)[C@@H](CO)N12	none (no result: FGF22 binding)
N#C[C@@H]1[C@H](c2ccccc2)[C@H](CO)N1C(=O)Cc1ccccc1	DENV2 CPE 74
O=C(C[C@@H]1C=C[C@H](NC(=O)C2CC2)[C@@H](CO)O1)NC1CCC1	none
